Experimental data as given in ChEMBL document CHEMBL5678806, “NMS-P937, an orally available, specific small-molecule polo-like kinase 1 inhibitor with antitumor activity in solid and hematologic malignancies” (Mol Cancer Ther, 2012).
Active and inactive are the calls of the source. The rule behind the calls is not given here.

Experiments:
[1] = target: Serine/threonine-protein kinase D1 (Homo sapiens) (UniProt Q15139); test: Inhibition of N-terminal His6-tagged recombinant full-length human PKCmu expressed in Sf21 cells assessed as residual activity at 1 uM relative to control
[2] = target: Angiopoietin-1 receptor (Homo sapiens) (UniProt Q02763); test: Inhibition of N-terminal His6-tagged recombinant human Tie2 (771 to end residues) expressed in baculovirus infected Sf21 cells assessed as residual activity at 0.1 uM relative to control
Angiopoietin-1 receptor (Homo sapiens), sequence (Q02763 whole entry, the tested form may be a part): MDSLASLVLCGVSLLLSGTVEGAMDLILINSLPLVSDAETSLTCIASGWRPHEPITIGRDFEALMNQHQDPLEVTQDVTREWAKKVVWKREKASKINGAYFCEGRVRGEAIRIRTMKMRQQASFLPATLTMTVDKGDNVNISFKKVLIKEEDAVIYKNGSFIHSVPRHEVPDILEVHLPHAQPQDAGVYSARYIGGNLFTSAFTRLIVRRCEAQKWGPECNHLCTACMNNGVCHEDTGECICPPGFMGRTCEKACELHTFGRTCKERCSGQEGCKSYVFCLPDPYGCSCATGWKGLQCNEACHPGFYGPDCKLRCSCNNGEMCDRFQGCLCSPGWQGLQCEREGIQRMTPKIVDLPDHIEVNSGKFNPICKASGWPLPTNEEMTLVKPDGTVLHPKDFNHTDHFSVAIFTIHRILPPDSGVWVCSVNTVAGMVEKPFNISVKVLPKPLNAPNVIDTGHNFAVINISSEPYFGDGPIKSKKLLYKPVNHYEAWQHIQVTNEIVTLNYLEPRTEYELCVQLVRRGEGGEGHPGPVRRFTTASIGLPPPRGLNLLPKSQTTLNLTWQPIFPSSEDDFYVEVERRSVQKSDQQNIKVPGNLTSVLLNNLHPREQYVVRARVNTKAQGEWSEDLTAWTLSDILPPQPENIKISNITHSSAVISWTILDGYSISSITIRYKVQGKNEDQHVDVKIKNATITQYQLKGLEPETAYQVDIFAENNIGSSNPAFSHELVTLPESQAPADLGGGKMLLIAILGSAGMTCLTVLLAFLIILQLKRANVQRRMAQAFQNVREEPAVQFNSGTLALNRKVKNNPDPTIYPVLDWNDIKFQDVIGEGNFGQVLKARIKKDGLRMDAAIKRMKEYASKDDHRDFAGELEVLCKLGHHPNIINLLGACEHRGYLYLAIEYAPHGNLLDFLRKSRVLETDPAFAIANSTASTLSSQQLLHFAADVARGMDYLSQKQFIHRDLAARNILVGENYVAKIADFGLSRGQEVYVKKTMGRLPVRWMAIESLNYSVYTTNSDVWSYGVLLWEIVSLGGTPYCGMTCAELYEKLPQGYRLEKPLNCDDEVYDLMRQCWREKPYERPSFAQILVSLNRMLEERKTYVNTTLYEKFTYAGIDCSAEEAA

[3] = target: Ephrin type-B receptor 3 (Homo sapiens) (UniProt P54753); test: Inhibition of N-terminal His6-tagged recombinant human EphB3 (599 to 920 residues) expressed in baculovirus infected Sf21 cells assessed as residual activity at 1 uM relative to control
[4] = target: Homeodomain-interacting protein kinase 2 (Homo sapiens) (UniProt Q9H2X6); test: Inhibition of N-terminal His6-tagged recombinant human HIPK2 (165 to 564 residues) expressed in baculovirus infected Sf21 cells assessed as residual activity at 1 uM relative to control
Homeodomain-interacting protein kinase 2 (Homo sapiens), sequence (Q9H2X6 whole entry, looked up, the tested form may be a part): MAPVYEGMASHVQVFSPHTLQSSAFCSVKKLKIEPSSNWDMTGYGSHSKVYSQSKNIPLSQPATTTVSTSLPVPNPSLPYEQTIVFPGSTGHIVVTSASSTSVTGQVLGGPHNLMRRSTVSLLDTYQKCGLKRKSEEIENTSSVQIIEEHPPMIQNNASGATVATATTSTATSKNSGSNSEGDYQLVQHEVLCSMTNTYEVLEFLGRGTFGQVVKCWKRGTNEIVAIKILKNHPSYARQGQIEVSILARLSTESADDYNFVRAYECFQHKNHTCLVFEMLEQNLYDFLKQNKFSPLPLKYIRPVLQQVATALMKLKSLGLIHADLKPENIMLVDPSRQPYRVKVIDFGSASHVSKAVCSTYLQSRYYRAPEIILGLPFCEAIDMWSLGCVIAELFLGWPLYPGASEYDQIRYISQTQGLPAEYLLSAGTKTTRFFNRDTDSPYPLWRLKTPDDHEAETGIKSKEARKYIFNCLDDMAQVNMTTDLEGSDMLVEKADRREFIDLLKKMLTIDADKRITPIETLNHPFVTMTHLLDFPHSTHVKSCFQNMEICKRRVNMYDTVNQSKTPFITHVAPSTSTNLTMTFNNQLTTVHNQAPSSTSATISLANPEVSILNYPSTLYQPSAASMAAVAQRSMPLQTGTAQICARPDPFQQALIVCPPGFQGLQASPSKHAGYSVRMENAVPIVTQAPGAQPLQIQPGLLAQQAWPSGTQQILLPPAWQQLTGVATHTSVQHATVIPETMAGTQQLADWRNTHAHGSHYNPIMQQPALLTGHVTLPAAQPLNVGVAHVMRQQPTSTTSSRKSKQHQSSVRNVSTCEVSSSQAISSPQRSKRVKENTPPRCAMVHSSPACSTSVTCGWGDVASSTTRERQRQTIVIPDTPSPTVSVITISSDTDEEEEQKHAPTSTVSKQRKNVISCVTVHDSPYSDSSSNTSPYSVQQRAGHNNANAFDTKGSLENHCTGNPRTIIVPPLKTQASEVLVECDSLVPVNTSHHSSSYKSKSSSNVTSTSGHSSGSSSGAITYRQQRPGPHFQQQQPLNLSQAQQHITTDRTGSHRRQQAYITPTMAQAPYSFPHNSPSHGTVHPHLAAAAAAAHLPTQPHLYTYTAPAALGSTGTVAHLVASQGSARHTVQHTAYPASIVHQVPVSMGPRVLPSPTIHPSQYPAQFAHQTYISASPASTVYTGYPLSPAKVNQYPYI

[5] = target: cAMP-dependent protein kinase catalytic subunit PRKX (Homo sapiens) (UniProt P51817); test: Inhibition of N-terminal 6His-tagged recombinant full-length human PrKX expressed in baculovirus infected Sf21 cells assessed as residual activity at 1 uM relative to control
cAMP-dependent protein kinase catalytic subunit PRKX (Homo sapiens), sequence (P51817 whole entry): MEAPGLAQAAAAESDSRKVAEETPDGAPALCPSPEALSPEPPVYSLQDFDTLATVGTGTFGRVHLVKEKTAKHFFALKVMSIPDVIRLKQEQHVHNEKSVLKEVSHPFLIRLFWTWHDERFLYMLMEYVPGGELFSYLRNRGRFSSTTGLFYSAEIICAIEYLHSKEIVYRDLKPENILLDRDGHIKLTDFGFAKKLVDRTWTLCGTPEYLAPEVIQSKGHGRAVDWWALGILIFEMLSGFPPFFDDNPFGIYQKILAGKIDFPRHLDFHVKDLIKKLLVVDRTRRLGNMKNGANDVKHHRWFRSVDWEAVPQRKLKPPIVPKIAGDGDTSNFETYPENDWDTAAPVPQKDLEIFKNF

[6] = system: RERF-LC-AI; test: Antiproliferative activity against human RERF-LC-AI cells assessed as inhibition of cell growth incubated for 72 hrs by cell-titer glo assay; assay type: functional, cell-based
Procedure, shortened: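 Cells from ATCC or ECACC, kept in supplier-recommended medium with 1% penicillin-streptomycin at 37°C, 5% CO₂. Seeded at 10,000–30,000/cm² (adherent) or 100,000/mL (nonadherent) in medium with 10% fetal calf serum. Dosed after 24 h in duplicate with serial dilutions. Viable cells read by CellTiter-Glo 72 h later. IC50 from sigmoidal fit. At least two independent experiments.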

[7] = system: HCT-15; test: Antiproliferative activity against human HCT-15 cells assessed as inhibition of cell growth incubated for 72 hrs by cell-titer glo assay; assay type: functional, cell-based; details: HCT-15, 72 h
Procedure, shortened: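 Cells seeded at 10,000–30,000/cm² (adherent) or 100,000/mL (nonadherent) in medium with 10% fetal calf serum; after 24 h, treated in duplicate with serial dilutions for 72 h. Viable cell number read by CellTiter-Glo luminescence; IC50 from sigmoidal fit; at least two independent experiments.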

[8] = target: Mitogen-activated protein kinase 11 (Homo sapiens) (UniProt Q15759); test: Inhibition of N-terminal GST fusion protein corresponding to full-length human SAPK2b expressed in E. coli assessed as residual activity at 0.1 uM relative to control
Mitogen-activated protein kinase 11 (Homo sapiens), sequence (Q15759 whole entry, the tested form may be a part): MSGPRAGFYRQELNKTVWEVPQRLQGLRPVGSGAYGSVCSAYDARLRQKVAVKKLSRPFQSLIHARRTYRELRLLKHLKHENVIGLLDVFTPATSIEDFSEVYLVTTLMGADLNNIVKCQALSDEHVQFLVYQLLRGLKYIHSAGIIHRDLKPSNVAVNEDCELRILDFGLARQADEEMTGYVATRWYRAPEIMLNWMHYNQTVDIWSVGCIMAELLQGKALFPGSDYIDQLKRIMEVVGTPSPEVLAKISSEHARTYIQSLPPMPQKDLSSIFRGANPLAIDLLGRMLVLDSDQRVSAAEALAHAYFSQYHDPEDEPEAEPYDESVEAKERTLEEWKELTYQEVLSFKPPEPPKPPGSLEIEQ

[9] = system: A2780; test: Induction of cell cycle arrest in human A2780 cells assessed as accumulation of cells at G2/M phase by measuring 4N DNA content incubated for 24 hrs by flow cytometry analysis; details: dose 20-200 nmol/L
[10] = target: Mitogen-activated protein kinase kinase kinase 9 (Homo sapiens) (UniProt P80192); test: Inhibition of N-terminal 6His-tagged recombinant human MLK1 (134 to 414 residues) expressed in baculovirus infected Sf21 cells assessed as residual activity at 0.1 uM relative to control
[11] = system: BT-549; test: Antiproliferative activity against human BT-549 cells assessed as inhibition of cell growth incubated for 72 hrs by cell-titer glo assay; assay type: functional, cell-based; details: BT-549, 72 h
Procedure, shortened: (§1)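 Cells seeded 10,000–30,000/cm² (adherent) or 100,000/mL (suspension) in medium with 10% fetal calf serum; after 24 h treated in duplicate with serial dilutions for 72 h. Viable cells read by CellTiter-Glo luminescence; IC50 from sigmoidal fit; at least two independent experiments.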

[12] = target: Inhibitor of nuclear factor kappa-B kinase subunit beta (Homo sapiens) (UniProt O14920); test: Inhibition of N-terminal His6 tagged recombinant full-length human IKKbeta expressed in baculovirus infected Sf21 cells assessed as residual activity at 0.1 uM relative to control
[13] = Clearance in nu/nu mouse at 10 mg/kg, iv by LC-MS analysis; assay type: ADME, organism-based; details: in vivo
[14] = target: Tyrosine-protein kinase Fer (Homo sapiens) (UniProt P16591); test: Inhibition of N-terminal His6 tagged recombinant human Fer (541 to end residues) expressed in baculovirus infected Sf21 cells assessed as residual activity at 0.1 uM relative to control
[15] = system: 1A9; test: Antiproliferative activity against human 1A9 cells assessed as inhibition of cell growth incubated for 72 hrs by cell-titer glo assay; assay type: functional, cell-based; details: 1A9, 72 h; procedure, shortened: as §1
[16] = system: A2780; test: In vivo inhibition of PLK1 in human A2780 cells xenografted in nu/nu mouse assessed as decreased TCTP phosphorylation on Ser46 at 60 mg/kg, po administered for 2 hrs by Western blotting analysis; assay type: functional, organism-based
[17] = target: Ribosomal protein S6 kinase alpha-3 (Homo sapiens) (UniProt P51812); test: Inhibition of N-terminal His6 tagged recombinant human full-length Rsk2 expressed in baculovirus infected Sf21 cells assessed as residual activity at 1 uM relative to control
Ribosomal protein S6 kinase alpha-3 (Homo sapiens), sequence (P51812 whole entry): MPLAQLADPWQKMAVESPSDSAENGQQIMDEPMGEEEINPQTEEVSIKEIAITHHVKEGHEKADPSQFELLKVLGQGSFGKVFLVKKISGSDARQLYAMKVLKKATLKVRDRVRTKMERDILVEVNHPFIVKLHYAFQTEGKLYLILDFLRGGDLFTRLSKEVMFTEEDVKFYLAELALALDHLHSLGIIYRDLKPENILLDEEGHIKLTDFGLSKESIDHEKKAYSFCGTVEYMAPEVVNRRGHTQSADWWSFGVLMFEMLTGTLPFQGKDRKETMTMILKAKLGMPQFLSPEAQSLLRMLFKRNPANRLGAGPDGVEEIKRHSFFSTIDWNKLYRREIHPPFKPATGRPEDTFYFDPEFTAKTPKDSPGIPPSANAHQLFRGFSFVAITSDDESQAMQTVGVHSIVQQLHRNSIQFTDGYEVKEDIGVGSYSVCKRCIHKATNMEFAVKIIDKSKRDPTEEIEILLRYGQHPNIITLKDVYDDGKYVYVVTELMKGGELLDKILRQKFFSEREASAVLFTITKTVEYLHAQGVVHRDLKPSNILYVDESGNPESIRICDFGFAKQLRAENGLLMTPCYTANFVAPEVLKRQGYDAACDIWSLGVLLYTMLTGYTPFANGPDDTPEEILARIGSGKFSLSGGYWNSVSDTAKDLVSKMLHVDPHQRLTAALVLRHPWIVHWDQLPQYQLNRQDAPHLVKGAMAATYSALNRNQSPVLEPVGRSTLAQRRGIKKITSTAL

[18] = system: T98G; test: Antiproliferative activity against human T98G cells assessed as inhibition of cell growth incubated for 72 hrs by cell-titer glo assay; assay type: functional, cell-based
[19] = Volume of distribution at steady state in male cynomolgus monkey at 5 mg/kg, iv by LC-MS analysis; assay type: ADME, organism-based, Macaca fascicularis; details: in vivo, read-out: Vdss
[20] = target: Tyrosine-protein kinase Fes/Fps (Homo sapiens) (UniProt P07332); test: Inhibition of N-terminal His6-tagged recombinant full length human Fes expressed in baculovirus infected Sf21 cells assessed as residual activity at 1 uM relative to control
Tyrosine-protein kinase Fes/Fps (Homo sapiens), sequence (P07332 whole entry): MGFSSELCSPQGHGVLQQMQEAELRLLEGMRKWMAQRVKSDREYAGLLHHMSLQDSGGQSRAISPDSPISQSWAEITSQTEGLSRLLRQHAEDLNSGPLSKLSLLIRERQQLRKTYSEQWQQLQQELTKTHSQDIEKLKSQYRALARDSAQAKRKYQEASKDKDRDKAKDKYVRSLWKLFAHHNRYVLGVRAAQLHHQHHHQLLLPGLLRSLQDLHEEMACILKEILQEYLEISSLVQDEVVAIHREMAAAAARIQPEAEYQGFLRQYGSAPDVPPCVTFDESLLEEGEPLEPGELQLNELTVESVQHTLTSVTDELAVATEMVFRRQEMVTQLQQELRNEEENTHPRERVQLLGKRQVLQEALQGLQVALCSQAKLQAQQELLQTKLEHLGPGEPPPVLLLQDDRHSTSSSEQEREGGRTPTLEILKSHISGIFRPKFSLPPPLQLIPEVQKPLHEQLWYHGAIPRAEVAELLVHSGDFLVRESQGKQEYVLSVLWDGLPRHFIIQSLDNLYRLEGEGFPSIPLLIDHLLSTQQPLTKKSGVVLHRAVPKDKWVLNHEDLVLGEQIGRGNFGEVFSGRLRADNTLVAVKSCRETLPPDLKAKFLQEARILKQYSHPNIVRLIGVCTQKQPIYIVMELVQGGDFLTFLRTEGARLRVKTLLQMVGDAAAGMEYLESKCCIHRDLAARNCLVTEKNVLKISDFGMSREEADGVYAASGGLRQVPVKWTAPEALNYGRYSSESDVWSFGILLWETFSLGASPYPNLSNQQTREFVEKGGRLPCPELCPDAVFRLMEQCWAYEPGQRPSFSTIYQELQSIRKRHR

[21] = system: U2OS; test: Induction of cell death in human U2OS cells assessed as reduced cell number at 1 uM by time lapse microscopy analysis; assay type: functional, cell-based; details: time lower […], time upper 48.0 hrs, TDE = time-dependent effect
[22] = target: Mitogen-activated protein kinase 13 (Homo sapiens) (UniProt O15264); test: Inhibition of recombinant GST-tagged fusion protein fused to full length human SAPK4 expressed in E. coli assessed as residual activity at 0.1 uM relative to control
[23] = system: CAL-51; test: Antiproliferative activity against human CAL-51 cells assessed as inhibition of cell growth incubated for 72 hrs by cell-titer glo assay; assay type: functional, cell-based; details: CAL-51, 72 h; procedure, shortened: as §1
[24] = system: CAPAN-1; test: Antiproliferative activity against human CAPAN-1 cells assessed as inhibition of cell growth incubated for 72 hrs by cell-titer glo assay; assay type: functional, cell-based; details: CAPAN-1, 72 h; procedure, shortened: as §1
[25] = system: SW1417; test: Antiproliferative activity against human SW1417 cells assessed as inhibition of cell growth incubated for 72 hrs by cell-titer glo assay; assay type: functional, cell-based; details: SW1417, 72 h
[26] = system: U2OS; test: Effect on cell morphology in human U2OS cells expressing GFP/alpha-tubulin fusion protein assessed as aberrant number of spindle poles at 1 uM incubated for 24 hrs by laser scanning confocal microscopy analysis; assay type: functional, cell-based
[27] = target: MAP kinase-interacting serine/threonine-protein kinase 2 (Homo sapiens, UniProt Q9HBH9); test: Inhibition of MNK2 (unknown origin) in presence of [gamma-33P]ATP
MAP kinase-interacting serine/threonine-protein kinase 2, sequence (Q9HBH9 whole entry): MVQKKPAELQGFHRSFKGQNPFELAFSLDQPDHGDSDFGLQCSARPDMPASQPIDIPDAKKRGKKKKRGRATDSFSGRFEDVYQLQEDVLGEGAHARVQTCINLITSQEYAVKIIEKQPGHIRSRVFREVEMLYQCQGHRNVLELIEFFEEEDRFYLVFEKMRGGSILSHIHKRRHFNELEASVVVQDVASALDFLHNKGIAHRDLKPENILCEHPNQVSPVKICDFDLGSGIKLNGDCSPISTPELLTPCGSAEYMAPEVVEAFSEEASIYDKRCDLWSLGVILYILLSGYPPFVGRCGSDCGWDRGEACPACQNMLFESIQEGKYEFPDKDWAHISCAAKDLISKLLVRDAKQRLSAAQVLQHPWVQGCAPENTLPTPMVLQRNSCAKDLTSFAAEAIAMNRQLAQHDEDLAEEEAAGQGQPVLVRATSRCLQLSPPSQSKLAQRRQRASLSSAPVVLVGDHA

Question: For `CN1CCN(c2ccc(OC(F)(F)F)c(Nc3ncc4c(n3)-c3c(c(C(N)=O)nn3CCO)CC4)c2)CC1` [ONVANSERTIB], which Activity [1] is on record?
Answer: 85%

Question: And the Activity [2]?
Answer: 113%

Question: And the Activity [3]?
Answer: 87%

Question: What about the Activity [4] of the same molecule?
Answer: 96%

Question: And the Activity [5]?
Answer: 69%

Question: What about the IC50 [6] of the same molecule?
Answer: 90 nM

Question: What about the IC50 [7] of the same molecule?
Answer: 156 nM

Question: What about the Activity [8] of the same molecule?
Answer: 152%

Question: What about the Activity [9] of the same molecule?
Answer: Dose-Dependent Effect

Question: And the Activity [10]?
Answer: 93%

Question: What about the IC50 [11] of the same molecule?
Answer: 49 nM

Question: What about the Activity [12] of the same molecule?
Answer: 122%

Question: What about the clearance [13] of the same molecule?
Answer: 39.4 mL/min/kg

Question: And the Activity [14]?
Answer: 125%

Question: And the IC50 [15]?
Answer: 62 nM

Question: What about the inhibition [16] of the same molecule?
Answer: Active

Question: And the Activity [17]?
Answer: 89%

Question: And the IC50 [18]?
Answer: 228 nM

Question: And the Vd [19]?
Answer: 2.9 L/kg

Question: And the Activity [20]?
Answer: 30%

Question: And the Activity [21]?
Answer: Tde

Question: And the Activity [22]?
Answer: 113%

Question: What about the IC50 [23] of the same molecule?
Answer: 19 nM

Question: And the IC50 [24]?
Answer: 237 nM

Question: And the IC50 [25]?
Answer: 606 nM

Question: And the Activity [26]?
Answer: Active

Question: And the IC50 [27]?
Answer: > 10000 nM
